# Assay results as given in ChEMBL document CHEMBL3526048, “In vitro metabolism of rivoglitazone, a novel peroxisome proliferator-activated receptor γ agonist, in rat, monkey, and human liver microsomes and freshly isolated hepatocytes” (Drug Metab Dispos, 2011).
# Assays:
# [1] = tested on: Liver microsome; test: Drug level in Sprague-Dawley rat liver microsomes treated with [14C]-rivoglitazone at 20 uM after 2 to 4 hrs by radio-HPLC/LC-MS/MS analysis in presence of UDPGA, UDPGA/SAM and NADPH-generating system; type: ADME
# [2] = target: T1, UDP-glucuronosyltransferase 1A10 (Homo sapiens, UniProt Q9HAW8); test: Activity of human UGT1A10 expressed in microsomes isolated from baculovirus infected insect cell assessed as enzyme-mediated (2S,3S,4S,5R,6R)-6-((1-carboxy-2-(4-((6-methoxy-1-methyl-1H-benzo[d]imidazol-2-yl)methoxy)phenyl)ethylthio)carbonylamino)-3,4,5-trihydroxytetrahydro-2H-pyran-2-carboxylic acid formation at 20 uM after 4 hrs by radio-HPLC/LC-MS/MS analysis in presence of UDPGA; type: ADME
# T1 sequence (Q9HAW8 whole entry): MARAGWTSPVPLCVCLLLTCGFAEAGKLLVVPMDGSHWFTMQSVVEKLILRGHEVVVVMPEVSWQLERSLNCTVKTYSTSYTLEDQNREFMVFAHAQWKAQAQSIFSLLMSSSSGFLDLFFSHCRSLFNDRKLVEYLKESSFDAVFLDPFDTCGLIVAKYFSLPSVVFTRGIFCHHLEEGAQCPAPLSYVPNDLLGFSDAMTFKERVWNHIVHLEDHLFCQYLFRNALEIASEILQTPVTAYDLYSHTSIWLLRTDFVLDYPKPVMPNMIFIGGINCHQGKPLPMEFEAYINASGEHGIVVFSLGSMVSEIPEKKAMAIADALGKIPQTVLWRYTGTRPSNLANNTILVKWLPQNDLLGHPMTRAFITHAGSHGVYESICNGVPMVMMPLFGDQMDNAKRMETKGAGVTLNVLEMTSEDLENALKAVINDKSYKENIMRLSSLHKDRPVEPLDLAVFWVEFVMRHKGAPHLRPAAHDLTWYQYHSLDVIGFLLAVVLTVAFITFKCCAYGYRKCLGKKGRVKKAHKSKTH
# Outline: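 Alamethicin (50 μg/mg protein, 15 min on ice) pretreated expressed human UGT microsomes (1 mg/ml protein) from baculovirus-infected insect cells. Incubation with [¹⁴C]rivoglitazone (20 μM) in 100 mM Tris-HCl (pH 7.5) with 10 mM MgCl₂, started by 5 mM UDPGA, 4 h at 37°C with shaking. UGT insect-cell control supersomes were run alongside. Acetonitrile stop, concentrated supernatant analysed by radio-HPLC, LC-MS and LC-MS/MS.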
# [3] = target: T2, UDP-glucuronosyltransferase 1A9 (Homo sapiens, UniProt O60656); test: Activity of human UGT1A9 expressed in microsomes isolated from baculovirus infected insect cell assessed as enzyme-mediated 2-mercapto-3-(4-((6-methoxy-1-methyl-1H-benzo[d]imidazol-2-yl)methoxy)phenyl)propanoic acid formation at 20 uM after 4 hrs by radio-HPLC/LC-MS/MS analysis in presence of UDPGA; type: ADME
# T2 sequence (O60656 whole entry): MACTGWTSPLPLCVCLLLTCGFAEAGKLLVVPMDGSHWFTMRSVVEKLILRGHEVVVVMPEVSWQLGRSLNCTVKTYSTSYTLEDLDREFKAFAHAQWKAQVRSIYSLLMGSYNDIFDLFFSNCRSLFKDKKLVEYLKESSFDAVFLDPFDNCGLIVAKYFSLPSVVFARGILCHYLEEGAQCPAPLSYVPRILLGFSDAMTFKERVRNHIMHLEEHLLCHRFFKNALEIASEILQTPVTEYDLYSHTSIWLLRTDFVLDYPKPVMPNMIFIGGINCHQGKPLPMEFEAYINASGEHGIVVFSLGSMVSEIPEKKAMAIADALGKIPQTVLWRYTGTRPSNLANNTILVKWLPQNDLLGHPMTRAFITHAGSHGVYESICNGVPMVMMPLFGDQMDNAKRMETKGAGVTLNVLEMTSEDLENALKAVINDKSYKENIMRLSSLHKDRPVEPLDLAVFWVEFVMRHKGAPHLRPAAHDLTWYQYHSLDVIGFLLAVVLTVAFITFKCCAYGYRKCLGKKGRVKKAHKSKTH
# [4] = Drug metabolism in rat hepatocytes assessed as formation of (2S,3S,4S,5R,6R)-3,4,5-trihydroxy-6-(5-(4-((6-methoxy-1-methyl-1H-benzo[d]imidazol-2-yl)methoxy)benzyl)-2,4-dioxothiazolidin-3-yl)tetrahydro-2H-pyran-2-carboxylic acid at 30 uM after 3 hrs by radio-HPLC/LC-MS/MS analysis in presence of UDPGA and UDPGA/SAM; type: ADME, cell-based, Hepatocyte
# [5] = target: T3, Cytochrome P450 2C8 (Homo sapiens, UniProt P10632); test: Activity of human CYP2C8 expressed in microsomes isolated from baculovirus infected insect cell assessed as enzyme-mediated (2S,3S,4S,5R,6R)-3,4,5-trihydroxy-6-(5-(4-((6-methoxy-1-methyl-1H-benzo[d]imidazol-2-yl)methoxy)benzyl)-2,4-dioxothiazolidin-3-yl)tetrahydro-2H-pyran-2-carboxylic acid formation at 20 uM after 2 hrs by radio-HPLC/LC-MS/MS analysis in presence of UDPGA and UDPGA/SAM; type: ADME
# T3 sequence (P10632 whole entry): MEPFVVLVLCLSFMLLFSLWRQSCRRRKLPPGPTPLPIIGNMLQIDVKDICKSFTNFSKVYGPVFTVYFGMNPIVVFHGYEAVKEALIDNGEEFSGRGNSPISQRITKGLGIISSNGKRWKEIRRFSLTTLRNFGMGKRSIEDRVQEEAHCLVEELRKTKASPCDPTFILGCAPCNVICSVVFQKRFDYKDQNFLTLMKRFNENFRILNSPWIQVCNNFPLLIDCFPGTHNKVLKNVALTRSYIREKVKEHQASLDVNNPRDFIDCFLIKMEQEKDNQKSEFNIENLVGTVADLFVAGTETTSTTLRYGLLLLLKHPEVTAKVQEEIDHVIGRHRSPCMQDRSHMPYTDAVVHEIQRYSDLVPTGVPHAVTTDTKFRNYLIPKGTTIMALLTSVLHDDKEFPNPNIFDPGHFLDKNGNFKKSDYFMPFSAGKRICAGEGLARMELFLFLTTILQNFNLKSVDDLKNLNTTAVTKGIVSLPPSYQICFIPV
# [6] = target: T3, Cytochrome P450 2C8; test: (§1) Activity of human CYP2C8 expressed in microsomes isolated from baculovirus infected insect cell assessed as enzyme-mediated 3-(4-((6-methoxy-1-methyl-1H-benzo[d]imidazol-2-yl)methoxy)phenyl)-2-(methylthio)propanamide formation at 20 uM after 2 hrs by radio-HPLC/LC-MS/MS analysis in presence of NADPH-generating system/SAM; type: ADME
# [7] = target: T4, UDP-glucuronosyltransferase 1A3 (Homo sapiens, UniProt P35503); test: as §1, with “human UGT1A3” for “human CYP2C8”, “after 4” for “after 2”, “system/SAM in presence of UDPGA and UDPGA/SAM” for “system/SAM”; type: ADME
# T4 sequence (P35503 whole entry): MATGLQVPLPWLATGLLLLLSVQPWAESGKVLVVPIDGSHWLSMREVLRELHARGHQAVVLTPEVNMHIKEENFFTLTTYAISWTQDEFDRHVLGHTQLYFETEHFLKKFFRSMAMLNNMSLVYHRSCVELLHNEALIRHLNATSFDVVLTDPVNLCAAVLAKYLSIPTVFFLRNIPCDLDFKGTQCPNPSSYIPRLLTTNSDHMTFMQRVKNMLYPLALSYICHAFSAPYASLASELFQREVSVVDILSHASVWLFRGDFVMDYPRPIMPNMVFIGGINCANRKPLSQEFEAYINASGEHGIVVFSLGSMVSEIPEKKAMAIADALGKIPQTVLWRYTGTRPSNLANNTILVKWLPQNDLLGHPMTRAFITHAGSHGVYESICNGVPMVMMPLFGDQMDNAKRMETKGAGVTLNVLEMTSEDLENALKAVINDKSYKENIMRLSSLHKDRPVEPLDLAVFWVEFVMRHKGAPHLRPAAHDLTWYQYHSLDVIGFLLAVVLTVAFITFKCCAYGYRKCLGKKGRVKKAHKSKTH
Structure (SMILES),Drug metabolism [1],Drug metabolism [2],Drug metabolism [3],Drug metabolism [4],Drug metabolism [5],Drug metabolism [6],Drug metabolism [7]
COc1ccc2nc(COc3ccc(CC(S)C(=O)O)cc3)n(C)c2c1 (configuration not stated),metabolite_detected,–,–,–,–,–,–
COc1ccc2nc(COc3ccc(C[14CH]4SC(=O)NC4=O)cc3)n(C)c2c1.Cl (racemic),–,metabolite_not_detected,metabolite_not_detected,metabolite_detected,metabolite_not_detected,metabolite_not_detected,metabolite_not_detected
